Experimental data taken from the array DNA melting data of Ke et al. (doi:10.1101/2024.01.08.574731).

Experiments:
[1] = folding enthalpy; higher = less favourable; fluorescence melt of hairpins on a sequencing array, two-state fit; details: sodium 0.088 M
Outline: (§1)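 In 50 mM Na-HEPES pH 8.0 containing 25 mM NaCl, hairpins from the library on a sequenced MiSeq flow cell were imaged for Cy3 fluorescence at 2.5 °C steps up to 60 °C, with Cy3 and quencher oligos annealed. After normalisation to pre-quench Cy3 and to control constructs, two-state fits with bootstrapping gave melting temperature and folding enthalpy. Four replicates were combined by inverse-variance weighting, and fitted temperatures were shifted up by 9.35 °C to match UV melts.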

[2] = melting temperature; fluorescence melt of hairpins on a sequencing array, two-state fit, raised by 9.35 °C to match UV melts; details: sodium 0.088 M
Outline: as §1

| Sequence | folding enthalpy [1] | Tm [2] |
| --- | --- | --- |
| GATCACGATTGTGATC ((((((....)))))) | -33.2 kcal/mol | 56.6 °C |
| GGTGTACGAAAGTAGACC (((.(((....))).))) | -38.3 kcal/mol | 52.2 °C |
| GTTGCAGGAAACTGTAGC (.(.(((....))).).) | -19.9 kcal/mol | 32.6 °C |
| GATCGAGATCTCGATC ((((((....)))))) | -50.6 kcal/mol | 55.7 °C |
| GCTAAGCGAAAGCTCCGC ((..(((....)))..)) | -10.6 kcal/mol | 26.9 °C |
| GATCTCGGAGAGATC ((((((...)))))) | -33.3 kcal/mol | 67.4 °C |
| GTGGTGGGAAACTGCCAC ((((..(....)..)))) | -29.2 kcal/mol | 49.1 °C |
| GCTTATCCGAAAGGAAGC (((..(((....)))))) | -15.5 kcal/mol | 34.3 °C |
| GTAATGGGAAACCATTAC (((((((....))))))) | -45.5 kcal/mol | 53.4 °C |
| GATCGGCGGGCCGATC ((((((....)))))) | -38.9 kcal/mol | 66.9 °C |
| GGTTCCCGAAAGGGCACC (((.(((....))).))) | -26.2 kcal/mol | 51.6 °C |
| GATCTCATCTGAGATC ((((((....)))))) | -39.9 kcal/mol | 53.6 °C |
| GACGGTACGAAAGTAGTC (((..(((....)))))) | -16 kcal/mol | 34.5 °C |
| GCGTCGCGAAAGCCGCGC (((..((....))..))) | -29.7 kcal/mol | 66 °C |
| GCACGACGAAAGTCCTGC (((.(((....))).))) | -26.8 kcal/mol | 45.6 °C |
| GAGGGAGCGAAAGCTCTC (((..(((....)))))) | -9.38 kcal/mol | 42.8 °C |
| GATCGTGCGAAAGCAATC (((..(((....)))))) | -6.96 kcal/mol | 23.5 °C |
| GATGGAGCGAAAGCTATC (((..(((....)))))) | -10.5 kcal/mol | 30.2 °C |
| GCAAGTGGAAACGCTTGC (((((.(....).))))) | -39.1 kcal/mol | 54.9 °C |
| GACCACGAAAGTGCTGTC ((((((....)))..))) | -17.2 kcal/mol | 34 °C |
| GTACTGTCGAAAGACTAC (((..(((....)))))) | -10.3 kcal/mol | 26.4 °C |
| GGTTGTGGAAACACGATC (.(.(((....))).).) | -21.9 kcal/mol | 34 °C |
| GGTGTTGCGAAAGCAACC (((..(((....)))))) | -8.2 kcal/mol | 49.5 °C |

| Sequence | folding enthalpy [1] | Tm [2] |
| --- | --- | --- |
| GGCGTTGGAAACGACGTC (.(((.(....).))).) | -29.8 kcal/mol | 58.1 °C |
| GGCCACACGAAAGTGGCC (((..(((....)))))) | -39.1 kcal/mol | 67.5 °C |
| CGCTGTCGGAAACGAGCG (((..(((....)))))) | -25 kcal/mol | 45.2 °C |
| GTGCCCGAAAGGGTTCAC ((((((....)))..))) | -11.8 kcal/mol | 41.1 °C |
| GTAGATGGAAACATCTAC (((((((....))))))) | -41.3 kcal/mol | 55.5 °C |
| GGGGACGGAAACGTTCCC (((.(((....))).))) | -43.9 kcal/mol | 61.4 °C |
| GCAATCGAAAGATTTTGC ((((((....)))..))) | -14.8 kcal/mol | 28.8 °C |
| GGGATGCGAAAGCACCC (((.(((....)))))) | -21.4 kcal/mol | 60 °C |
| GAGTCTGGAAACGGACTC (((((.(....).))))) | -40.4 kcal/mol | 52.3 °C |
| GTGACTGGAAACAATCAC ((((.((....)).)))) | -20.1 kcal/mol | 36 °C |
| GTCTGTGAAAACAGAC ((((((....)))))) | -36.1 kcal/mol | 57.8 °C |
| GTCACGCGAAAGCGAGAC (((.(((....))).))) | -17.5 kcal/mol | 60.1 °C |
| GTAACCGAAAGGTGTTAC ((((((....)))..))) | -12.6 kcal/mol | 35 °C |
| GCGACTCGAAAGAGACGC (((.(((....))).))) | -48.5 kcal/mol | 62.3 °C |
| GATCTATCTCTAGATC ((((((....)))))) | -28.3 kcal/mol | 39.6 °C |
| GCGACACTTCGC ((((....)))) | -26.7 kcal/mol | 52.1 °C |
| GTGCACGAAAGTGTGCAC ((((((....)))..))) | -34 kcal/mol | 62.6 °C |
| GCTGTCCGAAAGGATAGC (((.(((....))).))) | -39.6 kcal/mol | 59.3 °C |
| CGTACGGAAACGTAAACG ((((((....)))..))) | -17.3 kcal/mol | 37.2 °C |
| GCATGCGGAAACGCATAC (.(((((....))))).) | -9.77 kcal/mol | 44 °C |
| GGTTGGGGAAACCTGACC (((..((....))..))) | -22.5 kcal/mol | 44.1 °C |
| GCCTAGCGAAAGCTTAGC ((..(((....)))..)) | -12.6 kcal/mol | 36.8 °C |
| GGTTCCGAAAGGAATACC ((((((....)))..))) | -14.1 kcal/mol | 41.5 °C |

| Sequence | folding enthalpy [1] | Tm [2] |
| --- | --- | --- |
| GCATTTGGAAACAAATAC (.(((((....))))).) | -17.9 kcal/mol | 29.3 °C |
| GGCTATGGAAACATAACC ((.((((....)))).)) | -25.7 kcal/mol | 34.4 °C |
| GCCAGTGGAAACGCTGGC (((((.(....).))))) | -41.8 kcal/mol | 61 °C |
| GGGCTGGGAAACTGGCCC ((((..(....)..)))) | -48.3 kcal/mol | 54.3 °C |
| GCTCTCGAAAGAGGGAGC ((((((....)))..))) | -21.8 kcal/mol | 45.5 °C |
| GATCTAGGTATAGATC ((((((....)))))) | -34.7 kcal/mol | 47.5 °C |
| GCCAATCGAAAGATCGGC (((.(((....))).))) | -35.6 kcal/mol | 49.8 °C |
| GACGACGAAAGTCGCGTC ((((((....)))..))) | -10.6 kcal/mol | 49.9 °C |
| GCCGAGCGAAAGCTGGGC (((.(((....))).))) | -30 kcal/mol | 68 °C |
| GATCGTGGATACGATC ((((((....)))))) | -51.4 kcal/mol | 60.7 °C |
| GGAGCCGAAAGGCTGTCC ((((((....)))..))) | -8.93 kcal/mol | 41 °C |
| GCGCAAGGAAACCTGCGC (((((.(....).))))) | -41.7 kcal/mol | 62.4 °C |
| GCCTTTCGAAAGAACGGC (((.(((....))).))) | -39.5 kcal/mol | 48.8 °C |
| GATCAACTTATTGATC ((((((....)))))) | -35.4 kcal/mol | 43 °C |
| GCGTACCACGC ((((...)))) | -24.7 kcal/mol | 55.9 °C |
| GAGATCGCGAAAGCGCTC (((..(((....)))))) | -8.57 kcal/mol | 33.6 °C |
| GATCGTTGGAACGATC ((((((....)))))) | -42.4 kcal/mol | 54.4 °C |
| GATCGTCCAGACGATC ((((((....)))))) | -42.3 kcal/mol | 59.8 °C |
| GATGTCCGAAAGGATATC (((.(((....))).))) | -35.6 kcal/mol | 52.3 °C |
| GGAGCCTCGAAAGAGTCC (((..(((....)))))) | -9.23 kcal/mol | 25.9 °C |
| GATCCTTTGCAGGATC ((((((....)))))) | -30.6 kcal/mol | 52 °C |
| GCTTCAGGAAACTAAAGC ((((.((....)).)))) | -26.3 kcal/mol | 28.7 °C |
| GATCGCATTGGCGATC ((((((....)))))) | -33.2 kcal/mol | 68.8 °C |
